From ChEMBL document CHEMBL1141146, “Androsterone 3alpha-ether-3beta-substituted and androsterone 3beta-substituted derivatives as inhibitors of type 3 17beta-hydroxysteroid dehydrogenase: chemical synthesis and structure-activity relationship” (J Med Chem, 2005)

Experiments:
[1] = target: T1, 17-beta-hydroxysteroid dehydrogenase type 3 (Homo sapiens) (UniProt P37058); assay: Inhibition of type-3 17 beta-hydroxysteroid dehydrogenase expressed in HEK293 cells at 0.3 uM 37 degree C pH 7.4; type: cell-based
T1 sequence (whole entry): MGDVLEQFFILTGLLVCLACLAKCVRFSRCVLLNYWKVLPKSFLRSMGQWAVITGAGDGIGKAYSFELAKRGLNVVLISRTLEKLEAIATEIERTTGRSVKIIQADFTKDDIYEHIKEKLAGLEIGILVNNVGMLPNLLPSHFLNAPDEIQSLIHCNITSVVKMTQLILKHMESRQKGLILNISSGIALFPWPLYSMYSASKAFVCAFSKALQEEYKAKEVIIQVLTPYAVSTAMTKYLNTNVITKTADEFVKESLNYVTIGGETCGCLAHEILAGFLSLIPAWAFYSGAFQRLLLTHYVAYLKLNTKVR
In short: (§1)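 Human type 3 17β-HSD was transfected into HEK-293 cells by calcium phosphate. The cells were sonicated in 50 mM Na phosphate pH 7.4 with 20% glycerol and 1 mM EDTA. The 100000g microsomal pellet served as enzyme. The reaction ran at 37 °C in the same buffer with 2 mM NADPH and 0.1 μM [14C]-Δ4-dione, reading conversion to testosterone. Percent inhibition was taken at 0.3 or 3 μM inhibitor.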

[2] = target: T1, 17-beta-hydroxysteroid dehydrogenase type 3 (Homo sapiens); assay: Inhibition of type-3 17 beta-hydroxysteroid dehydrogenase expressed in HEK293 cells at 3 uM 37 degree C pH 7.4; type: cell-based; in short: as §1
[3] = target: T1, 17-beta-hydroxysteroid dehydrogenase type 3 (Homo sapiens); assay: Inhibition of type-3 17 beta-hydroxysteroid dehydrogenase expressed in HEK293 cells at 3 uM 37 degree C in pH 7.4; type: cell-based; in short: as §1
[4] = target: T2, 17-beta-hydroxysteroid dehydrogenase type 3 (Homo sapiens, UniProt P37058); assay: Inhibition of type-3 17 beta-hydroxysteroid dehydrogenase expressed in HEK293 cells at 37 degree C pH7.4; type: cell-based
T2 sequence (P37058 whole entry): T1 sequence (whole entry)
In short: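 HEK-293 cells were transfected with human type 3 17β-HSD, and their 100000g microsomes served as enzyme. Incubation was at 37 °C in 50 mM Na phosphate pH 7.4 with 20% glycerol, 1 mM EDTA, 2 mM NADPH and 0.1 μM [14C]-Δ4-dione. Several inhibitor concentrations were tested. Percent transformation to testosterone was plotted against inhibitor concentration, and IC50 was computed from the curve.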

[5] = target: T1, 17-beta-hydroxysteroid dehydrogenase type 3 (Homo sapiens); conditions: HEK293, 0.3 uM

Row | SMILES | inhibition [1] | inhibition [2] | inhibition [3] | IC50 [4] | inhibition [5]
1 | C[C@]12CC[C@@](O)(Cc3ccccc3)CC1CC[C@@H]1[C@@H]2CC[C@]2(C)C(=O)CC[C@@H]12 (stereo not given in full) | 10% | 39% | – | – | –
2 | CCC[C@]1(O)CC[C@@]2(C)C(CC[C@@H]3[C@@H]2CC[C@]2(C)C(=O)CC[C@@H]32)C1 (stereo not given in full) | 9% | 33% | – | – | –
3 | CO[C@@H]1CC[C@@]2(C)C(CC[C@@H]3[C@@H]2CC[C@]2(C)C(=O)CC[C@@H]32)C1 (stereo not given in full) | 83% | 94% | – | – | –
4 | C[C@]1(O)CC[C@@]2(C)C(CC[C@@H]3[C@@H]2CC[C@]2(C)C(=O)CC[C@@H]32)C1 (stereo not given in full) | 9% | 16% | – | – | –
5 | C[C@]12CC[C@@](O)(CCCO)CC1CC[C@@H]1[C@@H]2CC[C@]2(C)C(=O)CC[C@@H]12 (stereo not given in full) | 2% | 17% | – | – | –
6 | C=CC[C@@]1(O)CC[C@@]2(C)C(CC[C@@H]3[C@@H]2CC[C@]2(C)C(=O)CC[C@@H]32)C1 (stereo not given in full) | 31% | 76% | – | – | –
7 | C=C[C@@]1(O)CC[C@@]2(C)C(CC[C@@H]3[C@@H]2CC[C@]2(C)C(=O)CC[C@@H]32)C1 (stereo not given in full) | 77% | 94% | – | – | –
8 | C[C@]12CC[C@]3(CCC(=O)O3)CC1CC[C@@H]1[C@@H]2CC[C@]2(C)C(=O)CC[C@@H]12 (stereo not given in full) | 50% | 93% | – | – | –
9 | C[C@]12CC[C@](O)(CCCc3ccccc3)CC1CC[C@@H]1[C@@H]2CC[C@]2(C)C(=O)CC[C@@H]12 (stereo not given in full) | 93% | – | 97% | – | –
10 | CC(C)(C)[C@@]1(O)CC[C@@]2(C)C(CC[C@@H]3[C@@H]2CC[C@]2(C)C(=O)CC[C@@H]32)C1 (stereo not given in full) | – | 93% | – | 142 nM | 89%
11 | CO[C@]1(Cc2ccccc2)CC[C@@]2(C)C(CC[C@@H]3[C@@H]2CC[C@]2(C)C(=O)CC[C@@H]32)C1 (stereo not given in full) | 91% | 93% | – | 154 nM | –
12 | C=CC[C@]1(O)CC[C@@]2(C)C(CC[C@@H]3[C@@H]2CC[C@]2(C)C(=O)CC[C@@H]32)C1 (stereo not given in full) | 14% | 36% | – | – | –
13 | C[C@]12CC[C@](O)(CCCO)CC1CC[C@@H]1[C@@H]2CC[C@]2(C)C(=O)CC[C@@H]12 (stereo not given in full) | 17% | 74% | – | – | –
14 | C[C@]12CC[C@@H](OCCC(=O)O)CC1CC[C@@H]1[C@@H]2CC[C@]2(C)C(=O)CC[C@@H]12 (stereo not given in full) | 7% | 48% | – | – | –
15 | CCCC[C@@]1(O)CC[C@@]2(C)C(CC[C@@H]3[C@@H]2CC[C@]2(C)C(=O)CC[C@@H]32)C1 (stereo not given in full) | 88% | 92% | – | 116 nM | –
16 | C[C@]12CCC3(CCCO3)CC1CC[C@@H]1[C@@H]2CC[C@]2(C)C(=O)CC[C@@H]12 (stereo not given in full) | 3% | 94% | – | – | –

Row | SMILES | inhibition [1] | inhibition [2] | inhibition [3] | IC50 [4] | inhibition [5]
17 | CCCO[C@]1(Cc2ccccc2)CC[C@@]2(C)C(CC[C@@H]3[C@@H]2CC[C@]2(C)C(=O)CC[C@@H]32)C1 (stereo not given in full) | 60% | 87% | – | – | –
18 | C[C@]12CC[C@H](O)CC1CC[C@@H]1[C@@H]2CC[C@]2(C)C(=O)CC[C@@H]12 (stereo not given in full) | 1% | 18% | – | – | –
19 | C[C@]12CC[C@@H](OCCCBr)CC1CC[C@@H]1[C@@H]2CC[C@]2(C)C(=O)CC[C@@H]12 (stereo not given in full) | 56% | 93% | – | – | –
20 | C[C@]12CC[C@@]3(CCC(=O)O3)CC1CC[C@@H]1[C@@H]2CC[C@]2(C)C(=O)CC[C@@H]12 (stereo not given in full) | 9% | 53% | – | – | –
21 | CO[C@]1(CCC2CCCCC2)CC[C@@]2(C)C(CC[C@@H]3[C@@H]2CC[C@]2(C)C(=O)CC[C@@H]32)C1 (stereo not given in full) | 80% | 88% | – | 354 nM | –
22 | C=CCO[C@@H]1CC[C@@]2(C)C(CC[C@@H]3[C@@H]2CC[C@]2(C)C(=O)CC[C@@H]32)C1 (stereo not given in full) | 73% | 95% | – | – | –
23 | C[C@]12CC[C@@H](OCCCO)CC1CC[C@@H]1[C@@H]2CC[C@]2(C)C(=O)CC[C@@H]12 (stereo not given in full) | 38% | 86% | – | – | –
24 | CCCO[C@@H]1CC[C@@]2(C)C(CC[C@@H]3[C@@H]2CC[C@]2(C)C(=O)CC[C@@H]32)C1 (stereo not given in full) | 49% | 93% | – | – | –
25 | C[C@]12CC[C@@](O)(c3ccccc3)CC1CC[C@@H]1[C@@H]2CC[C@]2(C)C(=O)CC[C@@H]12 (stereo not given in full) | 7% | 39% | – | – | –
26 | CC(O)CO[C@@H]1CC[C@@]2(C)C(CC[C@@H]3[C@@H]2CC[C@]2(C)C(=O)CC[C@@H]32)C1 (stereo not given in full) | 40% | 89% | – | – | –
27 | CO[C@]1(CCc2ccccc2)CC[C@@]2(C)C(CC[C@@H]3[C@@H]2CC[C@]2(C)C(=O)CC[C@@H]32)C1 (stereo not given in full) | 61% | 95% | – | 73 nM | –
28 | CCO[C@@H]1CC[C@@]2(C)C(CC[C@@H]3[C@@H]2CC[C@]2(C)C(=O)CC[C@@H]32)C1 (stereo not given in full) | 69% | 95% | – | – | –
29 | CCCCCCCCCCCC[C@@]1(O)CC[C@@]2(C)C(CC[C@@H]3[C@@H]2CC[C@]2(C)C(=O)CC[C@@H]32)C1 (stereo not given in full) | 50% | 77% | – | – | –
30 | CCCCCCO[C@]1(Cc2ccccc2)CC[C@@]2(C)C(CC[C@@H]3[C@@H]2CC[C@]2(C)C(=O)CC[C@@H]32)C1 (stereo not given in full) | 24% | 28% | – | – | –
31 | CCO[C@]1(Cc2ccccc2)CC[C@@]2(C)C(CC[C@@H]3[C@@H]2CC[C@]2(C)C(=O)CC[C@@H]32)C1 (stereo not given in full) | 80% | 92% | – | 352 nM | –
32 | CCCCCCO[C@@H]1CC[C@@]2(C)C(CC[C@@H]3[C@@H]2CC[C@]2(C)C(=O)CC[C@@H]32)C1 (stereo not given in full) | 45% | 92% | – | – | –
